The subject of one assay is Thermus aquaticus. Kind of assay: (§1) Inhibition of Thermus aquaticus DNA polymerase by PCR analysis. The essentials: (§2)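 Taq DNA polymerase (2.5 U) run in PCR mix of 40 mM Tris-acetate pH 8.3, 15 mM MgCl2, […], 2.5 mM each dNTP. Compounds were dissolved in DMSO and tested at varying concentrations, with 1:2 serial dilutions. Cycling was 35 cycles: 95 °C 1 min, 56 °C annealing, 72 °C 90 s. Read-out was densitometry of ethidium bromide-stained agarose gel bands. IC50 was interpolated from plots of activity versus inhibitor concentration.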

A short description of assay [1]: as §1. The essentials:
as §2

The source of these data is ChEMBL document CHEMBL3393006, “A new iridoid, verbascoside and derivatives with inhibitory activity against Taq DNA polymerase” (Bioorg Med Chem Lett, 2015).

Calls of active or inactive are those of the source. No cut-off for these calls is given here.

`CC(=O)OC[C@H]1O[C@@H](O[C@@H]2OC=C[C@H]3[C@@H](OC(C)=O)[C@@H]4O[C@]4(COC(C)=O)[C@@H]23)[C@H](OC(C)=O)[C@@H](OC(C)=O)[C@@H]1OC(C)=O`: in the assay with Thermus aquaticus, the inhibition result is “inactive”.
Still for that read-out and setting: next, `CC(C)(C)[Si](OC[C@H]1O[C@@H](O[C@@H]2OC=C[C@H]3[C@@H](O[Si](c4ccccc4)(c4ccccc4)C(C)(C)C)[C@@H]4O[C@]4(CO[Si](c4ccccc4)(c4ccccc4)C(C)(C)C)[C@@H]23)[C@H](O)[C@@H](O)[C@@H]1O)(c1ccccc1)c1ccccc1`: “inactive”; `CC(=O)OC[C@H]1O[C@@H](O[C@@H]2OC=C[C@H]3[C@@H](OC(C)=O)[C@@H]4O[C@]4(COC(C)=O)[C@@H]23)[C@H](O)[C@@H](O)[C@@H]1O`: “inactive”.
In the case of `CC(C)(C)[Si](C)(C)OC[C@]12O[C@H]1[C@H](O[Si](C)(C)C(C)(C)C)[C@@H]1C=CO[C@@H](O[C@@H]3O[C@H](CO)[C@@H](O)[C@H](O)[C@H]3O)[C@@H]12`, half-maximal inhibition in assay [1] (IC50) was put at 78.1 µM.
In the case of `O=C(OC[C@H]1O[C@@H](O[C@@H]2OC=C[C@H]3[C@@H](OC(=O)c4ccccc4)[C@@H]4O[C@]4(COC(=O)c4ccccc4)[C@@H]23)[C@H](O)[C@@H](OC(=O)c2ccccc2)[C@@H]1OC(=O)c1ccccc1)c1ccccc1`, in the assay with Thermus aquaticus, the inhibition entry was “inactive”.
Regarding `CC(C)(C)[Si](C)(C)OC[C@H]1O[C@@H](O[C@@H]2OC=C[C@H]3[C@@H](O[Si](C)(C)C(C)(C)C)[C@@H]4O[C@]4(CO[Si](C)(C)C(C)(C)C)[C@@H]23)[C@H](O)[C@@H](O)[C@@H]1O`, the IC50 (as a rule, the concentration that gives 50% inhibition) in assay [1] came to 5.57 µM.
Still for that read-out and setting: next, `OCC1O[C@@H](O[C@@H]2OC=C[C@H]3[C@@H](O)[C@@H]4O[C@]4(CO)[C@@H]23)C(O)C(O)[C@@H]1O` (single isomer, unassigned): 21.6 µM.
In the case of `CC(=O)OC[C@]12O[C@H]1[C@H](O)[C@@H]1C=CO[C@@H](O[C@@H]3O[C@H](CO)[C@@H](O)[C@H](O)[C@H]3O)[C@@H]12`, the inhibition result in the assay on Thermus aquaticus was “inactive”.
The same measure, in the same setting: next, `CC(C)(C)[Si](OC[C@H]1O[C@@H](O[C@@H]2OC=C[C@H]3[C@@H](O[Si](c4ccccc4)(c4ccccc4)C(C)(C)C)[C@@H]4O[C@]4(CO[Si](c4ccccc4)(c4ccccc4)C(C)(C)C)[C@@H]23)[C@H](O)[C@@H](O[Si](c2ccccc2)(c2ccccc2)C(C)(C)C)[C@@H]1O)(c1ccccc1)c1ccccc1`: “inactive”.
